Test results reported in ChEMBL document CHEMBL1159063, “Apoptotic activities in closely related styryllactone stereoisomers toward human tumor cell lines: Investigation of synergism of styryllactone-induced apoptosis with TRAIL” (Bioorg Med Chem, 2010).

Key:
[1] = Cytotoxicity against human MCF12A cells after 48 hrs by SRB assay; type: cell-based, MCF-12A
Method in brief: (§1)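 Cells grown in RPMI with 10% fetal calf serum at 37 °C, 5% CO2, replated 24 h before use, >90% trypan blue viability. DMSO stocks (1 mg/ml) diluted in medium; 48 h exposure at 37 °C, triplicate wells, concentrations up to 250 µM. Fixed with cold TCA, SRB stained, dye solubilized in 10 mM Tris pH 10.5, A570. Percent inhibition calculated versus untreated cells after subtracting cell-free blanks.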

MCF7 [2] = assay: Antiproliferative activity against human MCF7 cells at 250 uM after 48 hrs by SRB assay; type: functional, cell-based; conditions: for inhibition at 250 µM: Homo sapiens, MCF7, 48 h; method in brief: as §1
CCRF-CEM [3] = assay: Antiproliferative activity against human CEM cells at 250 uM after 48 hrs by SRB assay; type: functional; method in brief: as §1
CCRF-CEM [4] = assay: Antiproliferative activity against human CEM cells after 48 hrs by SRB assay; type: functional, cell-based; method in brief: as §1
[5] = Cytotoxicity against human MCF12A cells at 250 uM after 48 hrs by SRB assay; type: cell-based, MCF-12A; conditions: read-out: INH; method in brief: as §1
MCF7 [6] = assay: Antiproliferative activity against human MCF7 cells after 48 hrs by SRB assay; type: functional, cell-based; method in brief: as §1
CCRF-CEM [7] = assay: Cytotoxicity against human CEM cells assessed as late apoptotic/necrotic cells at 120 uM after 24 hrs by Annexin-V-FITC and porpidium iodide staining based flow cytometry; type: functional
Method in brief: (§2)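 CEM cells at 10⁶/ml incubated 24 h at 37 °C with 120 µM agent from fresh DMSO stocks. Cells then washed in ice-cold PBS and taken into binding buffer (10 mM HEPES, 140 mM NaCl, 2.5 mM CaCl2). Annexin V-FITC and PI were added for 15 min in the dark at ambient temperature. Flow cytometry read 520/620 nm, gated on forward scatter to remove debris, counting 10,000 cells. Three experiments.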

CCRF-CEM [8] = assay: Cytotoxicity against human CEM cells assessed as viable cells at 120 uM after 24 hrs by Annexin-V-FITC and porpidium iodide staining based flow cytometry; type: functional; conditions: read-out: Activity; method in brief: as §2
CCRF-CEM [9] = assay: Cytotoxicity against human CEM cells assessed as early apoptotic cells at 120 uM after 24 hrs by Annexin-V-FITC and porpidium iodide staining based flow cytometry; type: functional; method in brief: as §2
[10] = Homo sapiens, MCF-12A, 48 h, read-out: IC50
[11] = Homo sapiens, CCRF-CEM, 48 h, read-out: IC50
[12] = Homo sapiens, MCF7, 48 h, read-out: IC50

Structure (SMILES) | IC50 (CCRF-CEM [4]; ccrf-cem) | IC50 (MCF7 [6]; mcf7) | IC50 (CCRF-CEM [4]; [11]) [µM] | IC50 (MCF7 [6]; [12]) [µM] | IC50 ([1]; mcf-12a) | inhibition at 250 µM (MCF7 [2]) [%] | inhibition at 250 µM (CCRF-CEM [3]) [%] | cytotoxicity at 48 h, 250 µM [5] [%] | Inhibition (MCF7 [2]; mcf7) [%] | Activity (CCRF-CEM [7]) [%] | IC50 [1, 10] [µM] | viability at 120 µM (CCRF-CEM [8]) [%] | Activity (CCRF-CEM [9]) [%]
COC(=O)C[C@H](O)[C@@H]1O[C@@H](c2ccccc2)[C@@H](O)[C@@H]1O | Not Active | Not Active |  |  | Not Active | < 50 | < 50 | < 50 |  |  |  |  | 
COC(=O)C[C@H](O)[C@H]1O[C@@H](c2ccccc2)[C@H](O)[C@H]1O | Not Active | Not Active |  |  | Not Active | < 50 | < 50 | < 50 |  |  |  |  | 
COC(=O)C[C@H](O)[C@@H]1O[C@@H](c2ccccc2)[C@H](O)[C@@H]1O | Not Active | Not Active |  |  | Not Active | < 50 | < 50 | < 50 |  |  |  |  | 

Continued, in another order:

IC50 (CCRF-CEM [4]; ccrf-cem) | IC50 (MCF7 [6]; mcf7) | IC50 (CCRF-CEM [4]; [11]) [µM] | IC50 (MCF7 [6]; [12]) [µM] | Structure (SMILES) | IC50 ([1]; mcf-12a) | inhibition at 250 µM (MCF7 [2]) [%] | inhibition at 250 µM (CCRF-CEM [3]) [%] | cytotoxicity at 48 h, 250 µM [5] [%] | Inhibition (MCF7 [2]; mcf7) [%] | Activity (CCRF-CEM [7]) [%] | IC50 [1, 10] [µM] | viability at 120 µM (CCRF-CEM [8]) [%] | Activity (CCRF-CEM [9]) [%]
Not Active | Not Active |  |  | O=C1C[C@@H](O)[C@@H]2O[C@H](c3ccccc3)[C@@H](O)[C@@H]2O1 | Not Active |  | < 50 | < 50 | < 50 |  |  |  | 
Not Active | Not Active |  |  | COC(=O)C[C@@H](O)[C@@H]1O[C@H](c2ccccc2)[C@@H](O)[C@@H]1O (mixture of isomers) | Not Active | < 50 | < 50 | < 50 |  |  |  |  | 
 |  | 19 | 124 | O=C1C=C[C@@H]2O[C@H](c3ccccc3)[C@@H](O)[C@@H]2O1 [ALTHOLACTONE] |  |  |  |  |  | 19 | 120 | 19 | 33
 |  | 24 | 100 | O=C1C=C[C@H]2O[C@@H](c3ccccc3)[C@H](O)[C@H]2O1 [ENT-ALTHOLACTONE] |  |  |  |  |  | 40 | 110 | 19 | 10
